Test results: the EternaBench riboswitch data

System: MS2 coat protein
Assay: apparent Kd, MS2 coat protein; higher = weaker binding; RNA-MaP array; FMN 200 µM where present
Method in brief: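 Stalled E. coli RNA polymerase produced the designs on Illumina sequencing-chip clusters. SNAP-549-labelled MS2 coat protein was added from 0.7 or 1.5 nM, doubling to 3 µM, without and then with constant ligand, in 100 mM Tris-HCl pH 7.5, 80 mM KCl, 4 mM MgCl2, BSA, DTT, yeast tRNA and Tween-20. The apparent Kd is the median of filtered per-cluster fits of green signal normalised to red-channel RNA signal and control-cluster median Fmax.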

[1] = designed as: OFF switch for flavin mononucleotide, no ligand
[2] = ligand present: flavin mononucleotide, designed as: OFF switch for flavin mononucleotide
[3] = designed as: ON switch for flavin mononucleotide, no ligand
[4] = ligand present: flavin mononucleotide, designed as: ON switch for flavin mononucleotide

Row | Sequence | apparent Kd [1] [nM] | apparent Kd [2] [nM] | apparent Kd [3] [nM] | apparent Kd [4] [nM]
1 | GGUGCGAUGUAGAAGGCAGAUCUGAUUCAGAUCUGAGGAUAUACAUGAGGAUCACCCAUGUAAACGCACCGCACGAGAGUGCAA | 6.6 | 8.12 |  | 
2 | CUGAUGUUAGGAUAUCAGGCUGCGCGCGAAGGCGGACGGCAUGAGAAGGAACAUGAGGAUCACCCAUGUGACGA | 32.6 | 103 |  | 
3 | AUAUAUAACUAAGGAUAUCUGUAUUUUGUUGAAACAUGAGGAUCACCCAUGUUCAUGAAAUUAUAGGAGAAGGUAGAUAUAUAU |  |  | 4.93 | 4.54
4 | GUCAGCUCGUGAGGAUAUACAUGUGCUGGAAACAGCAUUAAAUAAUUCACAUGAGGAUCACCCAUGUAGAAGGCACGAGCUGAU | 16.8 | 33.8 |  | 
5 | AGUCGGAGCAGAGGAUAUUACAUGAGGAUCACCCAUGUAUAAAGAUCAAGCUGGAAACAGCAAUGUAAGAAGGCUGCUCCGACA | 57.4 | 321 |  | 
6 | UGGUACUAGGGAGGAUAUGGGAAGAUACAUGAGGAUCACCCAUGUUUAAGAAUGCCGAGAGGCAACUAGAAGGCCCUCGUACCU |  |  | 432 | 20.1
7 | UAUAUGUCAGGAUAUUAGUUGAGGUGGAAUUUAGCCUCUGCUGAGAAGGGACAUGAGGAUCACCCAUGUUCCUC | 21.9 | 200 |  | 
8 | ACUGUUUGAUUCCUCUUAUACAUGAGGAUCACCCAUGUUAUCGAGGAUAUGCAUUAGAGUGUUUGGCAGAAGGCGAUGUAAUUG | 6.9 | 23.4 |  | 
9 | AUAUCCUAGAUAGGAUAUACUGAGGUUGAAUGGGUAGAAGGAUCGUUAGGGAAGACUACAUGAGGAUCACCCAUGUUGUUUAUU |  |  | 116 | 92.9
10 | CACGGAUAGUAGAAGGGUGACAUGAGGAUCACCCAUGUACUUAUGUAGGUAUUACUAUAUAAUUCACAGGAUAUACUAUCCGUG |  |  | 794 | 90.3
11 | CUGCCCAGUGUGAGGAUAUACAAAGGAAUUCCUUGGUAGAAGGCACAUGAGGAUCACCCAUGUGACUCGCGGUA | 20.6 | 52.7 |  | 
12 | UAAGCGUAUGUUAGGAUAUGCUGGUCCUUGGAUCAGCAGAAGGAACAUGAGGAUCACCCAUGUAGAAUCGUUUA | 18.3 | 40.2 |  | 
13 | GUCUUCCUAGGAUAUACAUGAGGAUCACCCAUGUACAGUUUCGUCAAAGGAUAAUCGCGUAGAAGGAGGUGGAU | 16.5 | 23.6 |  | 
14 | AUUGUUUAUGUAGGAUAUGCCUGGCGUGCCUUCGCAGAAGGACAUGAGGAUCACCCAUGUAUUGCGGUCUGCGUUCAGAUCGCA | 53.3 | 67.2 |  | 
15 | GCGAUGAUCGAGAAGGCCACUACAUGAGGAUCACCCAUGUCGUGGUGUAUUGGAGGAUAUCGAUUGGCGCCUUAUGAGGACAUG | 5.49 | 8.22 |  | 
16 | ACAAAUGGAGGAUAUACAUGAGGAUCACCCAUGUUUAUCCUACAUAUGUGAUAAUAAUGUAGAAGGCCAUAUGA | 12.3 | 12.3 |  | 
17 | UGGUACUAGGGAGGAUAUGGGAAGAUACAUGAGGAUCACCCAUGUUUAAGAAUGCCGCGAGGCAACUAGAAGGCCCUAGUACCU |  |  | 398 | 19.6
18 | ACCAUUUACUAAUUAUCUAUACAUGAGGAUCACCCAUGUUAAGAGGAUAUCAUCGUGAAACACGAUGAGAAGGCUUAGCAUUCG | 54.5 | 187 |  | 
19 | UGAUCCGCAUCGGCGCACAAGACAUGAGGAUCACCCAUGUACAGAAGGCGAAAAGCGAAGGCGGUCGAGGAUAUGUACCUACGG | 6.92 | 15.7 |  | 
20 | UGCGAGCAGAUCGUCCGCUCACAUGAGGAUCACCCAUGUAGGAGAAGGCGCCAUGAAGGCAGCGGCGAGGAUAUCCUCGUGGGC | 78 | 77.6 |  | 
